Test results reported in ChEMBL document CHEMBL3526002, “Tissue distribution and identification of radioactivity components at elimination phase after oral administration of [¹⁴C]CS-1036, an α-amylase inhibitor, to rats” (Drug Metab Dispos, 2013).

Assays:
Format in all cases: ADME, organism-based
Settings in all cases: in vivo; call rule not given here
Small intestine = assay: Drug uptake in albino F344/DuCrlCrlj rat small intestine assessed as ng equivalent of CS-1036 at 5 mg/kg, po after 4 hrs by liquid scintillation counting; set-up: dose 5 mg/kg, dosed compound name [14C]CS-1036, route oral
Kidney [1] = assay: Drug uptake in albino F344/DuCrlCrlj rat kidney assessed as ng equivalent of CS-1036 at 5 mg/kg, po after 24 hrs by liquid scintillation counting; set-up: dose 5 mg/kg, dosed compound name [14C]CS-1036, route oral
Stomach [2] = assay: Drug uptake in albino F344/DuCrlCrlj rat stomach at 5 mg/kg, po after 336 hrs by liquid scintillation counting; set-up: dose 5 mg/kg, dosed compound name [14C]CS-1036, route oral
Large intestine = assay: Drug uptake in albino F344/DuCrlCrlj rat large intestine at 5 mg/kg, po after 168 hrs by liquid scintillation counting; set-up: dose 5 mg/kg, dosed compound name [14C]CS-1036, route oral
Kidney [3] = assay: Drug uptake in albino F344/DuCrlCrlj rat kidney assessed as ng equivalent of CS-1036 at 5 mg/kg, po after 1 hr by liquid scintillation counting; set-up: dose 5 mg/kg, dosed compound name [14C]CS-1036, route oral
Aorta = assay: Drug uptake in albino F344/DuCrlCrlj rat aorta assessed as ng equivalent of CS-1036 at 5 mg/kg, po after 8 hrs by liquid scintillation counting; set-up: dose 5 mg/kg, dosed compound name [14C]CS-1036, route oral
[4] = Drug uptake in albino F344/DuCrlCrlj rat testis assessed as ng equivalent of CS-1036 at 5 mg/kg, po after 336 hrs by liquid scintillation counting; set-up: dose 5 mg/kg, dosed compound name [14C]CS-1036, route oral
Plasma [5] = assay: Drug uptake in albino F344/DuCrlCrlj rat plasma at 5 mg/kg, po after 168 hrs by liquid scintillation counting; set-up: dose 5 mg/kg, dosed compound name [14C]CS-1036, route oral
[6] = Drug uptake in albino F344/DuCrlCrlj rat bone marrow assessed as ng equivalent of CS-1036 at 5 mg/kg, po after 24 hrs by liquid scintillation counting; set-up: dose 5 mg/kg, dosed compound name [14C]CS-1036, route oral
[7] = Drug uptake in albino F344/DuCrlCrlj rat mandibular gland assessed as ng equivalent of CS-1036 at 5 mg/kg, po after 72 hrs by liquid scintillation counting; set-up: dose 5 mg/kg, dosed compound name [14C]CS-1036, route oral
[8] = Drug uptake in albino F344/DuCrlCrlj rat urinary bladder assessed as ng equivalent of CS-1036 at 5 mg/kg, po after 168 hrs by liquid scintillation counting; set-up: dose 5 mg/kg, dosed compound name [14C]CS-1036, route oral
Heart [9] = assay: Drug uptake in albino F344/DuCrlCrlj rat heart at 5 mg/kg, po after 336 hrs by liquid scintillation counting; set-up: dose 5 mg/kg, dosed compound name [14C]CS-1036, route oral
Plasma [10] = assay: Drug uptake in albino F344/DuCrlCrlj rat plasma at 5 mg/kg, po after 24 hrs by liquid scintillation counting; set-up: dose 5 mg/kg, dosed compound name [14C]CS-1036, route oral
Cerebrum [11] = assay: Drug uptake in albino F344/DuCrlCrlj rat cerebrum at 5 mg/kg, po after 24 hrs by liquid scintillation counting; set-up: dose 5 mg/kg, dosed compound name [14C]CS-1036, route oral
Method in brief: (§1)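 Single oral [14C]CS-1036 at 5 mg/kg was given to male rats (159–167 g; n = 3). Cerebrum was collected after aortic bleeding at 1, 4, 8, 24, 72, 168 or 336 h, weighed, and homogenized in 2 volumes of saline. A 0.5 ml aliquot was solubilized in Soluene-350 and counted by LSC with external-standard correction. Results are in ng equivalent/g tissue from specific activity and sample weight.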

Spleen = assay: Drug uptake in albino F344/DuCrlCrlj rat spleen assessed as ng equivalent of CS-1036 at 5 mg/kg, po after 8 hrs by liquid scintillation counting; set-up: dose 5 mg/kg, dosed compound name [14C]CS-1036, route oral
[12] = Drug uptake in albino F344/DuCrlCrlj rat bone marrow at 5 mg/kg, po after 72 hrs by liquid scintillation counting; set-up: dose 5 mg/kg, dosed compound name [14C]CS-1036, route oral
Zone of skin = assay: Drug uptake in albino F344/DuCrlCrlj rat skin assessed as ng equivalent of CS-1036 at 5 mg/kg, po after 24 hrs by liquid scintillation counting; set-up: dose 5 mg/kg, dosed compound name [14C]CS-1036, route oral
Thymus = assay: Drug uptake in albino F344/DuCrlCrlj rat thymus at 5 mg/kg, po after 4 hrs by liquid scintillation counting; set-up: dose 5 mg/kg, dosed compound name [14C]CS-1036, route oral
Kidney [13] = assay: Drug uptake in albino F344/DuCrlCrlj rat kidney assessed as ng equivalent of CS-1036 at 5 mg/kg, po after 8 hrs by liquid scintillation counting; set-up: dose 5 mg/kg, dosed compound name [14C]CS-1036, route oral
Heart [14] = assay: Drug uptake in albino F344/DuCrlCrlj rat heart at 5 mg/kg, po after 72 hrs by liquid scintillation counting; set-up: dose 5 mg/kg, dosed compound name [14C]CS-1036, route oral
Lung [15] = assay: Drug uptake in albino F344/DuCrlCrlj rat lung at 5 mg/kg, po after 4 hrs by liquid scintillation counting; set-up: dose 5 mg/kg, dosed compound name [14C]CS-1036, route oral
Adrenal gland [16] = assay: Drug uptake in albino F344/DuCrlCrlj rat adrenal gland at 5 mg/kg, po after 336 hrs by liquid scintillation counting; set-up: dose 5 mg/kg, dosed compound name [14C]CS-1036, route oral
Cerebrum [17] = assay: Drug uptake in albino F344/DuCrlCrlj rat cerebrum assessed as ng equivalent of CS-1036 at 5 mg/kg, po after 1 hr by liquid scintillation counting; set-up: dose 5 mg/kg, dosed compound name [14C]CS-1036, route oral; method in brief: as §1
Plasma [18] = assay: Drug uptake in albino F344/DuCrlCrlj rat plasma at 10 mg/kg, po after 8 to 72 hrs by liquid scintillation counting; set-up: dose 10 mg/kg, dosed compound name [14C]CS-1036, route oral
Adrenal gland [19] = assay: Drug uptake in albino F344/DuCrlCrlj rat adrenal gland assessed as ng equivalent of CS-1036 at 5 mg/kg, po after 72 hrs by liquid scintillation counting; set-up: dose 5 mg/kg, dosed compound name [14C]CS-1036, route oral
Blood = assay: Drug uptake in albino F344/DuCrlCrlj rat blood assessed as ng equivalent of CS-1036 at 5 mg/kg, po after 336 hrs by liquid scintillation counting; set-up: dose 5 mg/kg, dosed compound name [14C]CS-1036, route oral
Method in brief: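 Male F344/DuCrlCrlj rats (159–167 g; n = 3 per time point) received a single oral dose of [14C]CS-1036 at 5 mg/kg. Blood was taken from the abdominal aorta at 1, 4, 8, 24, 72, 168 and 336 h. Radioactivity was counted by LSC with external-standard efficiency correction. Results were converted to ng equivalent of CS-1036/ml using specific activity and sample volume, and reported as mean + S.D.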

Stomach [20] = assay: Drug uptake in albino F344/DuCrlCrlj rat stomach assessed as ng equivalent of CS-1036 at 5 mg/kg, po after 168 hrs by liquid scintillation counting; set-up: dose 5 mg/kg, dosed compound name [14C]CS-1036, route oral
Plasma [21] = assay: Drug uptake in albino F344/DuCrlCrlj rat plasma at 5 mg/kg, po after 8 hrs by liquid scintillation counting; set-up: dose 5 mg/kg, dosed compound name [14C]CS-1036, route oral
Liver [22] = assay: Drug uptake in albino F344/DuCrlCrlj rat liver at 5 mg/kg, po after 72 hrs by liquid scintillation counting; set-up: dose 5 mg/kg, dosed compound name [14C]CS-1036, route oral
Heart [23] = assay: Drug uptake in albino F344/DuCrlCrlj rat heart at 5 mg/kg, po after 8 hrs by liquid scintillation counting; set-up: dose 5 mg/kg, dosed compound name [14C]CS-1036, route oral
Liver [24] = assay: Drug uptake in albino F344/DuCrlCrlj rat liver at 5 mg/kg, po after 168 hrs by liquid scintillation counting; set-up: dose 5 mg/kg, dosed compound name [14C]CS-1036, route oral
Lung [25] = assay: Drug uptake in albino F344/DuCrlCrlj rat lung assessed as ng equivalent of CS-1036 at 5 mg/kg, po after 8 hrs by liquid scintillation counting; set-up: dose 5 mg/kg, dosed compound name [14C]CS-1036, route oral
[26] = Drug uptake in albino F344/DuCrlCrlj rat testis at 5 mg/kg, po after 4 hrs by liquid scintillation counting; set-up: dose 5 mg/kg, dosed compound name [14C]CS-1036, route oral
Pancreas [27] = assay: Drug uptake in albino F344/DuCrlCrlj rat pancreas at 5 mg/kg, po after 72 hrs by liquid scintillation counting; set-up: dose 5 mg/kg, dosed compound name [14C]CS-1036, route oral
Pancreas [28] = assay: Drug uptake in albino F344/DuCrlCrlj rat pancreas at 5 mg/kg, po after 4 hrs by liquid scintillation counting; set-up: dose 5 mg/kg, dosed compound name [14C]CS-1036, route oral
Heart [29] = assay: Drug uptake in albino F344/DuCrlCrlj rat heart assessed as ng equivalent of CS-1036 at 5 mg/kg, po after 8 hrs by liquid scintillation counting; set-up: dose 5 mg/kg, dosed compound name [14C]CS-1036, route oral

Radiolabel recovery (Small intestine): 903 ngequiv/g | Radiolabel recovery (Kidney [1]): 16 ngequiv/g | Radiolabel recovery (Stomach [2]): 11.9 ngequiv/g | Radiolabel recovery (Large intestine): 26.4 ngequiv/g | Radiolabel recovery (Kidney [3]): 102 ngequiv/g | Radiolabel recovery (Aorta): 42.1 ngequiv/g | Radiolabel recovery [4]: 2.06 ngequiv/g | Radiolabel recovery (Plasma [5]): 3.57 ngequiv/ml | Radiolabel recovery [6]: 19 ngequiv/g | Radiolabel recovery [7]: 9.5 ngequiv/g | Radiolabel recovery [8]: 6.6 ngequiv/g | Radiolabel recovery (Heart [9]): 7.28 ngequiv/g | Radiolabel recovery (Plasma [10]): 46.3 ngequiv/ml | Radiolabel recovery (Cerebrum [11]): 19.3 ngequiv/g | Radiolabel recovery (Spleen): 84.1 ngequiv/g | Radiolabel recovery [12]: 98.9 ngequiv/g | Radiolabel recovery (Zone of skin): 8.2 ngequiv/g | Radiolabel recovery (Thymus): 22 ngequiv/g | Radiolabel recovery (Kidney [13]): 1970 ngequiv/g | Radiolabel recovery (Heart [14]): 27.5 ngequiv/g | Radiolabel recovery (Lung [15]): 37.8 ngequiv/g | Radiolabel recovery (Adrenal gland [16]): 19.5 ngequiv/g | Radiolabel recovery (Cerebrum [17]): 0.23 ngequiv/g | Drug uptake (Plasma [18]): Active | Radiolabel recovery (Adrenal gland [19]): 30.3 ngequiv/g | Radiolabel recovery (Blood): 0.2 ngequiv/ml | Radiolabel recovery (Stomach [20]): 11.2 ngequiv/g | Radiolabel recovery (Plasma [21]): 27.7 ngequiv/ml | Radiolabel recovery (Liver [22]): 446 ngequiv/g | Radiolabel recovery (Heart [23]): 27.2 ngequiv/g | Radiolabel recovery (Liver [24]): 14.3 ngequiv/g | Radiolabel recovery (Lung [25]): 72.1 ngequiv/g | Radiolabel recovery [26]: 22.3 ngequiv/g | Radiolabel recovery (Pancreas [27]): 186 ngequiv/g | Radiolabel recovery (Pancreas [28]): 249 ngequiv/g | Radiolabel recovery (Heart [29]): 8.3 ngequiv/g
Structure (SMILES): C[C@H]1O[C@@H](O[C@H]2[C@H](O)[C@@H](O)[C@@H](O[14C@H]3[14C@H](O)[14CH2]N[14C@@H]3[14CH2]O)O[C@@H]2CO)[C@H](O)[C@@H](O)[C@@H]1O
